Laboratory results reported in ChEMBL document CHEMBL1137344, “Flavonoid dimers as bivalent modulators for P-glycoprotein-based multidrug resistance: synthetic apigenin homodimers linked with defined-length poly(ethylene glycol) spacers increase drug retention and enhance chemosensitivity in resistant cancer cells” (J Med Chem, 2006).
Active and inactive are the calls of the source. No cut-off for these calls is given here.

Legend:
MDA-MB-435 [1] = test: Effect on P-gp-mediated drug efflux in multidrug resistant MDA435/LCC6 cells assessed as intracellular DOX accumulation at 0 to 10 uM; format: functional, Homo sapiens
In short: (§1)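 Resistant MDA435/LCC6 cells grown to confluence, preincubated 30 min at 37 °C in fresh DMEM with modulator (0–20 µM), then DOX added (final 20 µM) for 2 h at 37 °C. Cells trypsinized, washed in cold PBS, lysed in 0.3 N HCl/50% ethanol, sonicated, centrifuged. Supernatant fluorescence read at ex 470/em 585 nm. Mean ± SD of three independent experiments.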

MDA-MB-435 [2] = test: Reversal of paclitaxel resistance in multidrug resistant MDA435/LCC6 cells by MTS assay; format: functional, cell-based; conditions: Homo sapiens
In short: (§2)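 Resistant MDA435/LCC6 cells, 4-day MTS assay of paclitaxel or vinblastine dose-response with dimers at 5 µM or monomers at 10 µM. Verapamil 5 µM as positive control, DMSO 0.05% as solvent control. IC50 from curves, triplicate, some repeated three times and averaged.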

MDA-MB-435 [3] = test: Effect on P-gp-mediated drug efflux in multidrug resistant MDA435/LCC6 cells assessed as relative fold in intracellular DOX accumulation at 10 uM; format: functional, Homo sapiens; in short: as §1
MDA-MB-435 [4] = test: Reversal of mitoxantrone resistance in multidrug resistant LCC6 cells by MTS assay; format: functional, cell-based; conditions: Homo sapiens
In short: (§3)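 MDA435/LCC6 MDR cells in DMEM with 10% FBS, 2000 cells/well, allowed to attach for 24 h. Anticancer drug was added in serial concentrations with or without modulator (dimers 5 µM, monomers 10 µM; 0.05% DMSO solvent control), then grown for 4 days at 37 °C, 5% CO2. MTS/PMS was added for 2 h and A490 read. Survival was taken relative to DMSO controls; IC60 for DOX, IC50 for the others; triplicate.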

P388 [5] = test: Effect on P-gp-mediated drug efflux in P388 cells assessed as DOX accumulation after 30 mins; conditions: Mus musculus
P388/ADR [6] = test: Reversal of daunorubicin resistance in P388 ADR cells by MTS assay at 5 uM; format: functional, cell-based; conditions: Mus musculus
In short: (§4)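 P388/ADR cells in RPMI 1640 with 10% FBS and penicillin/streptomycin, 5000 cells/well. Serial drug concentrations were given with or without modulator (dimers 5 µM, monomers 10 µM; 0.05% DMSO control) and cells grown for 3 days at 37 °C. Read-out was MTS/PMS for 2 h, then A490. IC50 was taken from dose-response curves relative to solvent control; triplicate wells.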

MDA-MB-435 [7] = test: Reversal of vinblastine resistance in multidrug resistant MDA435/LCC6 cells by MTS assay; format: functional, cell-based; conditions: Homo sapiens; in short: as §2
[8] = target: T1, ATP-dependent translocase ABCB1 (Homo sapiens, UniProt P08183); test: Increase in ATPase activity in human P-gp membrane measured as fold over the basal level in presence of 5 mM MgATP at 100 uM; format: functional, cell membranes
T1 sequence (P08183 whole entry): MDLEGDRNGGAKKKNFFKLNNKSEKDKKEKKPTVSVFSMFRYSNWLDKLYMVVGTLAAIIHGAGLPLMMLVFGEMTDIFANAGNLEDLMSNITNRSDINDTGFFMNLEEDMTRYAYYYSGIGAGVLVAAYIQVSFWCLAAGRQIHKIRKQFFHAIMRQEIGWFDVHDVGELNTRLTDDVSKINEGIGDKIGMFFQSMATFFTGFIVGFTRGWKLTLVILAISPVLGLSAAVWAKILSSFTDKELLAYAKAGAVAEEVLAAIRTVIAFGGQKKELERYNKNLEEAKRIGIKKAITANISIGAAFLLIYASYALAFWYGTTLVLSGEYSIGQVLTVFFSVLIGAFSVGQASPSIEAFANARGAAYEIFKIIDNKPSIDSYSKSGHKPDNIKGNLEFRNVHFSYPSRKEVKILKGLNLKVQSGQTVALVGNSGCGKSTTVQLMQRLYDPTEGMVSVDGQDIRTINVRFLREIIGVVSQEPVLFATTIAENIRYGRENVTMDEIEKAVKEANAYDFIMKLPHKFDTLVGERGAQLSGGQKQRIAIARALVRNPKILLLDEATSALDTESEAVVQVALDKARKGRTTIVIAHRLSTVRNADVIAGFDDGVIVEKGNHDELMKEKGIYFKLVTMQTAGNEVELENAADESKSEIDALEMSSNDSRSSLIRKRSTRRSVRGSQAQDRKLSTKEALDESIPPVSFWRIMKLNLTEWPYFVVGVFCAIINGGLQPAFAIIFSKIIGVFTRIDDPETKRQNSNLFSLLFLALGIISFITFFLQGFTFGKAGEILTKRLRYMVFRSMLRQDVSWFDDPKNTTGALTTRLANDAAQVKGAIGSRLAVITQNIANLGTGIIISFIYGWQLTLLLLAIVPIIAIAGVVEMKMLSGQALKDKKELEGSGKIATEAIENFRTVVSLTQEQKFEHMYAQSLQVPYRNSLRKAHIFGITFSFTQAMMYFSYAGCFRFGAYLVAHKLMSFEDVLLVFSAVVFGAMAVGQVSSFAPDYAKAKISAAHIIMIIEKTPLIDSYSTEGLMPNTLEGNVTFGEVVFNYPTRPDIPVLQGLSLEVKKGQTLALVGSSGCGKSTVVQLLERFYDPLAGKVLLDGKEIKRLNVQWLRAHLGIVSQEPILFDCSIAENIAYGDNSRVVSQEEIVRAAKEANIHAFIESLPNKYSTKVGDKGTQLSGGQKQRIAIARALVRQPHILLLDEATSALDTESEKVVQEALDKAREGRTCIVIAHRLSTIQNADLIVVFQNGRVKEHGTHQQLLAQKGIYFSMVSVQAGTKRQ
In short: (§5)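 Human P-gp membrane (25 µg) incubated at 37 °C with compound (100 µM), verapamil (100 µM), both, Na3VO4 (100 µM) or 0.1% DMSO. Reaction started with 5 mM MgATP, run 40 min at 37 °C. Remaining ATP detected by luciferase luminescence after 20 min at room temperature. Activity is the luminescence drop versus vanadate-treated samples.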

[9] = target: T1, ATP-dependent translocase ABCB1; test: Increase in VP-induced ATPase activity in human P-gp membrane measured as fold over the basal level in presence of 5 mM MgATP at 100 uM; format: functional, cell membranes; in short: as §5
MDA-MB-435 [10] = test: Effect on P-gp-mediated drug efflux in MDA435/LCC6 cells assessed as intracellular DOX accumulation; format: functional, cell-based; conditions: Homo sapiens
In short: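 Confluent MDA435/LCC6 parent and MDR cells were preincubated with modulator in fresh DMEM for 30 min at 37 °C (range 0–20 µM; 0.05% DMSO control). DOX at 20 µM final was added for 2 h at 37 °C. Cells were trypsinised, washed three times in cold PBS, lysed in 0.3 N HCl/50% ethanol, sonicated and centrifuged. Supernatant DOX fluorescence was read (ex 470, em 585 nm); three independent experiments.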

[11] = target: T1, ATP-dependent translocase ABCB1; test: Inhibition of VP-induced ATPase activity in human P-gp membrane in presence of verapamil; format: functional, cell membranes; parameters: scale not given: the % may be the effect or the level left
MDA-MB-435 [12] = test: Reversal of cisplatin resistance in multidrug resistant MDA435/LCC6 cells by MTS assay; format: functional, cell-based; conditions: Homo sapiens
P388/ADR [13] = test: Effect on P-gp-mediated drug efflux in adriamycin drug resistant P388 cells assessed as DOX accumulation after 30 mins; conditions: Mus musculus
P388/ADR [14] = test: Reversal of DOX resistance in P388 ADR cells by MTS assay at 5 uM; format: functional, cell-based; conditions: Mus musculus
In short: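 P388/ADR cells: 3-day MTS assay of DOX dose-response with modulator at 5 µM, or 10 µM for monomers. Verapamil 5 µM and 0.05% DMSO as controls. IC50 from curves, triplicate points, mean ± SD of three independent experiments.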

MDA-MB-435 [15] = test: Cytotoxicity against MDA435/LCC6 cells at 5 uM; format: functional, cell-based; conditions: Homo sapiens
MDA-MB-435 [16] = test: Reversal potency of vinblastine resistance in multidrug resistant MDA435/LCC6 cells by MTS assay; format: functional; conditions: Homo sapiens, in the assay text read “doxorubicin” for “vinblastine”
P388/ADR [17] = test: Reversal potency of daunorubicin resistance in P388 ADR cells by MTS assay; format: functional, cell-based; conditions: Mus musculus
In short: (§6)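 P388/ADR cells: DOX or daunorubicin IC50 by 3-day MTS assay (A490) with modulator at 0–10 µM. Concentration dependence of IC50 used to gauge reversal potency. Typical experiment in triplicate.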

P388/ADR [18] = test: Reversal potency of DOX resistance in P388 ADR cells by MTS assay; format: functional, cell-based; conditions: Mus musculus; in short: as §6
P388/ADR [19] = test: Reversal of mitoxantrone resistance in adriamycin resistant P388 cells by MTS assay; format: functional, cell-based; conditions: Mus musculus; in short: as §4
P388/ADR [20] = test: Antiproliferative activity against adriamycin resistant P388 cells in presence of 5 uM verapamil by ELISA; format: functional, cell-based; conditions: Mus musculus
In short: (§7)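 P388/ADR cells seeded 5000/well in RPMI 1640 with 10% FBS, given drug concentration series with or without 5 µM modulator for 3 days. MTS/PMS added for 2 h at 37 °C, absorbance at 490 nm. IC50 from dose-response curves versus 0.05% DMSO controls. RF = IC50 without modulator / IC50 with modulator.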

P388/ADR [21] = test: Antiproliferative activity against adriamycin resistant P388 cells by ELISA; format: functional, cell-based; conditions: Mus musculus
In short: (§8)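 MTS/PMS proliferation assay: cells seeded 5000/well in RPMI 1640 with 10% FBS and penicillin/streptomycin at 37 °C, 5% CO2. Drug series added and cells grown 3 days. MTS/PMS added for 2 h at 37 °C, absorbance read at 490 nm. Survival relative to DMSO (0.05%) controls; IC50 from dose-response curves, at least triplicate.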

P388 [22] = test: Relative fold, IC50 in absence to presence of 1,13-bis[4'-((5,7-dihydroxy)-4H-chromen-4-on-2-yl)phenyl]-1,4,7,10,13-pentaoxatridecane in multidrug resistant P388 cells; format: functional, Mus musculus; in short: as §7
MDA-MB-435 [23] = test: Antiproliferative activity against multidrug resistant MDA435/LCC6 cells by ELISA; format: functional, cell-based; conditions: Homo sapiens
In short: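 MTS/PMS proliferation assay: cells seeded 2000/well, drugs added after 24 h attachment, growth 4 days in DMEM with 10% FBS at 37 °C, 5% CO2. MTS/PMS added for 2 h, absorbance read at 490 nm. Survival is taken relative to DMSO (0.05%) controls. IC50 is read from dose-response curves, at least triplicate, repeated twice.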

MDA-MB-435 [24] = test: Antiproliferative activity against multidrug resistant MDA435/LCC6 cells in presence of 5 uM 1,13-bis[4'-((5,7-dihydroxy)-4H-chromen-4-on-2-yl)phenyl]-1,4,7,10,13-pentaoxatridecane by ELISA; format: functional, cell-based; conditions: Homo sapiens
In short: (§9)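 Resistant breast cells seeded 2000/well, allowed 24 h attachment, then exposed to anticancer-drug concentration series with or without 5 µM modulator for 4 days. MTS/PMS read at 490 nm after 2 h. IC50 from dose-response curves relative to 0.05% DMSO controls. RF = IC50 without modulator divided by IC50 with modulator.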

P388 [25] = test: Antiproliferative activity against P388 cells by ELISA; format: functional, cell-based; conditions: Mus musculus; in short: as §8
P388/ADR [26] = test: Antiproliferative activity against adriamycin resistant P388 cells in presence of 5 uM 1,13-bis[4'-((5,7-dihydroxy)-4H-chromen-4-on-2-yl)phenyl]-1,4,7,10,13-pentaoxatridecane by ELISA; format: functional, cell-based; conditions: Mus musculus; in short: as §7
MDA-MB-435 [27] = test: Antiproliferative activity against MDA435/LCC6 cells by ELISA; format: functional, cell-based; conditions: Homo sapiens
MDA-MB-435 [28] = test: Relative fold, IC50 in absence to presence of 1,13-bis[4'-((5,7-dihydroxy)-4H-chromen-4-on-2-yl)phenyl]-1,4,7,10,13-pentaoxatridecane in multidrug resistant MDA435/LCC6 cells; format: functional, Homo sapiens; in short: as §9
P388 [29] = test: Relative fold, IC50 in absence to presence of verapamil in multidrug resistant P388 cells; format: functional, Mus musculus; in short: as §7
MDA-MB-435 [30] = test: Reversal of vinblastine resistance in multidrug resistant MDA435/LCC6 cells by MTS assay at 10 uM; format: functional, cell-based; conditions: Homo sapiens; in short: as §3
MDA-MB-435 [31] = test: Reversal of DOX resistance in multidrug resistant MDA435/LCC6 cells by MTS assay at 10 uM; format: functional, cell-based; conditions: Homo sapiens; in short: as §3
MDA-MB-435 [32] = test: Cytotoxicity against MDA435/LCC6 cells at 10 uM; format: functional, cell-based; conditions: Homo sapiens

Structure (SMILES): O=c1cc(-c2ccc(OCCOCCOCCOCCOc3ccc(-c4cc(=O)c5c(O)cc(O)cc5o4)cc3)cc2)oc2cc(O)cc(O)c12
- Activity (MDA-MB-435 [1]): 17%
- EC50 (MDA-MB-435 [2]): 900 nM
- IC50 (MDA-MB-435 [2]): 4.4 nM
- Activity (MDA-MB-435 [3]): 5.8
- Activity (MDA-MB-435 [4]): inactive
- Activity (P388 [5]): inactive
- IC50 (P388/ADR [6]): 100 nM
- Activity (MDA-MB-435 [7]): Dose-dependent effect
- IC50 (MDA-MB-435 [7]): 0.36 nM
- Activity [8]: 3.3
- Activity [9]: 7.4
- Activity (MDA-MB-435 [10]): inactive
- Activity [11]: 17%
- Activity (MDA-MB-435 [12]): inactive
- Activity (P388/ADR [13]): Dose-dependent effect
- IC50 (P388/ADR [14]): 150 nM
- Activity (MDA-MB-435 [15]): inactive
- IC60 (MDA-MB-435 [16]): 730 nM
- IC50 (P388/ADR [17]): 100 nM
- IC50 (P388/ADR [18]): 150 nM
- Activity (P388/ADR [19]): inactive

Structure (SMILES): COc1cccc2c1C(=O)c1c(O)c3c(c(O)c1C2=O)C[C@@](O)(C(C)=O)C[C@@H]3O[C@H]1C[C@H](N)[C@H](O)[C@H](C)O1 [DAUNORUBICIN]
- IC50 (P388/ADR [20]): 40 nM
- IC50 (P388/ADR [21]): 2110 nM
- Ratio IC50 (P388 [22]): 20
- IC50 (MDA-MB-435 [23]): 977 nM
- IC50 (MDA-MB-435 [24]): 129 nM
- IC50 (P388 [25]): 25 nM
- IC50 (P388/ADR [26]): 106 nM
- IC50 (MDA-MB-435 [27]): 79 nM
- Ratio IC50 (MDA-MB-435 [28]): 7.6
- Ratio IC50 (P388 [29]): 53

Structure (SMILES): O=c1cc(-c2ccc(OCCOCCOCCO)cc2)oc2cc(O)cc(O)c12
- Activity (MDA-MB-435 [30]): inactive
- Activity (MDA-MB-435 [31]): inactive
- Activity (MDA-MB-435 [32]): inactive

Structure (SMILES): O=c1cc(-c2ccc(OCCOCCOCCOCCO)cc2)oc2cc(O)cc(O)c12
- Activity (MDA-MB-435 [30]): inactive
- EC50 (MDA-MB-435 [2]): > 10000 nM
- Activity (MDA-MB-435 [31]): inactive
- Activity (MDA-MB-435 [32]): inactive
